Calls of active or inactive are those of the source.
Key:
Mus musculus [1] = assay: Analgesic activity in mouse assessed as decrease in time of paw licking during phase 2 at 69 mg/kg, ip measured for 15 to 30 mins by formalin test relative to control; assay type: functional; set-up: scale not given: the % may be the effect or the level left
Method in brief: (§1)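 Formalin test in mice: 20 μL of 5% formalin injected intraplantarly into the right hind paw. Each mouse was observed alone in a glass beaker for 30 min. Time (s) spent licking or biting the injected paw was recorded at 0–5 min (acute phase) and 15–30 min (inflammatory phase).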

SH-SY5Y [2] = assay: Cytotoxicity against human SH-SY5Y cells 10^-8 to 10^-4 M after 24 hrs by MTT assay; assay type: cell-based
Mus musculus [3] = assay: Toxicity in mouse at 60 mg/kg, ip measured during maximal electroshock seizure test; assay type: organism-based; conditions: in vivo
[4] = Cytotoxicity against mouse CRL-2541 cells assessed as effect on cell viability at 10 to 250 uM after 24 hrs by MTT assay; assay type: cell-based
Mus musculus [5] = assay: Toxicity in mouse assessed as effect on spontaneous activity at 69 mg/kg, ip measured for 30 mins by photoresistor actometer relative to control; assay type: organism-based; conditions: in vivo, 0.5 h
Method in brief: (§2)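 Mice dosed ip; locomotor activity by photoresistor actometers counting light-beam interruptions. Each mouse was habituated 30 min in a cage, then crossings were counted over a 30 min session. Data are mean ± SEM and % change vs control; unpaired t test.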

HepG2 [6] = assay: Cytotoxicity against human HepG2 cells assessed as effect on cell viability at 10 to 250 uM after 24 hrs by MTT assay; assay type: cell-based; conditions: hepg2, 24 h
Method in brief: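 HepG2 cells grown in MEM with 10% FBS (37 °C, 5% CO2) and seeded at 1 × 10^4. After overnight culture, exposed to 10–250 μM for 24 h. MTT for 3 h, formazan dissolved, OD 570 nm. Viability is % of control ± SEM from three independent experiments.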

Mus musculus [7] = assay: Anticonvulsant activity in mouse assessed as current strength required to induce tonic hind-limb extension in 50% of the animals at 30 mg/kg, ip by maximal electroshock seizure threshold test (reference value: 6.05 to 8.13 mA); assay type: functional
Mus musculus [8] = assay: Neurotoxicity in mouse assessed as motor impairment by measuring time of escaping from chimney at 69 mg/kg, ip measured for 60 secs (reference value: 8.87 +/- 1.79 secs); assay type: toxicity, organism-based; conditions: in vivo, 1 min
Method in brief: (§3)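 Mice dosed ip; trained, selected animals placed in a horizontal tube 25 cm long and 2.5 cm in diameter, then tube reversed so mice must climb out backward. Read-outs: escape time (s) ± SEM and % animals losing coordination versus control. Unpaired t test.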

HepG2 [9] = assay: Cytotoxicity against human HepG2 cells assessed as effect on cell viability at 10 to 250 uM after 24 hrs by neutral red assay; assay type: cell-based; conditions: hepg2, 24 h
Method in brief: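 HepG2 cells seeded at 5 × 10^4 per well, then after 24 h given medium with 10–250 μM for 24 h. Viability by neutral red staining, OD 570 nm. Results are % of control ± SEM, three independent experiments.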

Mus musculus [10] = assay: Neurotoxicity in mouse assessed as motor impairment by measuring loss of coordination at 69 mg/kg, ip measured for 60 secs by chimney test relative to control; assay type: toxicity, organism-based; conditions: in vivo, 1 min; method in brief: as §3
Mus musculus [11] = assay: Anticonvulsant activity in mouse assessed as increase in electroconvulsive threshold at 30 mg/kg, ip by maximal electroshock seizure threshold test relative to control; assay type: functional
SH-SY5Y [12] = assay: Potentiation of H2O2-induced cytotoxicity against human SH-SY5Y cells at 10^-6 to 10^-5 M after 24 hrs by MTT assay; assay type: cell-based
Mus musculus [13] = assay: Anticonvulsant activity in mouse assessed as protection against subcutaneous pentylenetetrazole-induced seizures at 100 mg/kg, ip measured for 30 mins post pentylenetetrazole challenge at 0.5 hrs after compound dosing relative to control; assay type: functional
Mus musculus [14] = assay: Anticonvulsant activity in ip dosed mouse assessed as protection against maximal electroshock-induced seizures; assay type: functional
Method in brief: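 Mice were dosed ip. Maximal seizures were induced by auricular electrodes (25 mA, 500 V, 50 Hz, 0.2 s). Absence of hind-limb tonic extension counted as protection. […] Motor impairment was scored on a 10 rpm rotarod, giving TD50 the same way.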

Mus musculus [15] = assay: Anticonvulsant activity in mouse assessed as protection against maximal electroshock-induced seizures at 100 mg/kg, ip; assay type: functional, organism-based
Method in brief: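 Mice dosed ip; maximal seizures induced by auricular electroshock (25 mA, 500 V, 50 Hz, 0.2 s). Endpoint: hind-limb tonic extension; animals without it scored protected. Read-out is number protected over number tested.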

Mus musculus [16] = assay: Analgesic activity in mouse assessed as decrease in time of paw licking during phase 1 at 69 mg/kg, ip measured for 5 mins by formalin test relative to control; assay type: functional; set-up: scale not given: the % may be the effect or the level left; method in brief: as §1
SH-SY5Y [17] = assay: Cytotoxicity against human SH-SY5Y cells 10^-8 to 10^-4 M after 72 hrs by LDH release assay; assay type: cell-based
Method in brief: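 SH-SY5Y cells grown in DMEM with 10% FBS, then seeded at 15000 per well in 1% FBS a day ahead. Treated with 10^-8 to 10^-4 M (water-dissolved) for 72 h, with vehicle controls and triton as positive control. LDH in medium read at 490 nm, expressed as % of vehicle-treated cells. Dunnett's test after one-way ANOVA.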

[18] = Protection index, ratio of TD50 for neurotoxicity in ip dosed mouse by rotarod test to ED50 for anticonvulsant activity in mouse by maximal electroshock seizure test; assay type: toxicity, organism-based; conditions: in vivo, read-out: Ratio TD50/ED50
Mus musculus [19] = assay: Toxicity in mouse at 80 mg/kg, ip measured during maximal electroshock seizure test; assay type: organism-based; conditions: in vivo
Mus musculus [20] = assay: Anticonvulsant activity in mouse assessed as protection against subcutaneous pentylenetetrazole-induced seizures by measuring latency time of tonic seizures at 100 mg/kg, ip measured for 30 mins post pentylenetetrazole challenge at 0.5 hrs after compound dosing (reference value: 562.8 to 614.9 secs); assay type: functional
SH-SY5Y [21] = assay: Potentiation of H2O2-induced cytotoxicity against human SH-SY5Y cells at 10^-8 to 10^-6 M after 72 hrs by LDH release assay; assay type: cell-based
Method in brief: (§4)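 SH-SY5Y cells in 1% FBS given 10^-8 to 10^-5 M for 72 h, with H2O2 (0.5 mM) added for the last 24 h. LDH released into medium measured at 490 nm and normalized to vehicle cells without H2O2. Dunnett's test after one-way ANOVA.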

[22] = Neurotoxicity in ip dosed mouse assessed as motor impairment measured for one min by rotarod test; assay type: toxicity, organism-based; conditions: in vivo
Method in brief: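 Mice trained on an accelerating rotarod, then tested at least 24 h later after ip pretreatment, on a rod turning at 10 rpm. Neurotoxicity was scored as failure to stay on the rod for one minute. Read-out is mice impaired over mice tested.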

Mus musculus [23] = assay: Toxicity in mouse at 100 mg/kg, ip measured during maximal electroshock seizure test; assay type: organism-based; conditions: in vivo
SH-SY5Y [24] = assay: Potentiation of H2O2-induced cytotoxicity against human SH-SY5Y cells at 10^-5 M after 72 hrs by LDH release assay; assay type: cell-based; conditions: 10 µM; method in brief: as §4
HepG2 [25] = assay: Cytotoxicity against human HepG2 cells assessed as effect on cell viability at 10 to 200 uM after 24 hrs by MTT assay; assay type: cell-based; conditions: hepg2, 24 h
Method in brief: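 HepG2 cells grown in MEM with 10% FBS (37 °C, 5% CO2) and seeded at 1 × 10^4. After overnight culture, doxorubicin 10–200 μM for 24 h. MTT added for 3 h, crystals dissolved, OD 570 nm. Viability is % of control ± SEM, three independent experiments.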

Mus musculus [26] = assay: Anticonvulsant activity in mouse assessed as protection against subcutaneous pentylenetetrazole-induced seizures at 50 mg/kg, ip measured for 30 mins post pentylenetetrazole challenge at 0.5 hrs after compound dosing relative to control; assay type: functional
Mus musculus [27] = assay: Anticonvulsant activity in mouse assessed as protection against subcutaneous pentylenetetrazole-induced seizures at 80 mg/kg, ip measured for 30 mins post pentylenetetrazole challenge at 0.5 hrs after compound dosing relative to control; assay type: functional
Mus musculus [28] = assay: Anticonvulsant activity in mouse assessed as current strength required to induce tonic hind-limb extension in 50% of the animals at 20 mg/kg, ip by maximal electroshock seizure threshold test (reference value: 6.05 to 8.13 mA); assay type: functional
Mus musculus [29] = assay: Analgesic activity in mouse assessed as decrease in time of paw licking during phase 2 at 33 mg/kg, ip measured for 15 to 30 mins by formalin test relative to control; assay type: functional; set-up: scale not given: the % may be the effect or the level left; method in brief: as §1
Mus musculus [30] = assay: Analgesic activity in mouse assessed as decrease in time of paw licking during phase 1 at 33 mg/kg, ip measured for 5 mins by formalin test relative to control; assay type: functional; set-up: scale not given: the % may be the effect or the level left; method in brief: as §1
Mus musculus [31] = assay: Anticonvulsant activity in mouse assessed as increase in electroconvulsive threshold at 20 mg/kg, ip by maximal electroshock seizure threshold test relative to control; assay type: functional
Mus musculus [32] = assay: Neurotoxicity in mouse assessed as motor impairment by measuring loss of coordination at 33 mg/kg, ip measured for 60 secs by chimney test relative to control; assay type: toxicity, organism-based; conditions: in vivo, 1 min; method in brief: as §3
Mus musculus [33] = assay: Neurotoxicity in mouse assessed as motor impairment by measuring time of escaping from chimney at 33 mg/kg, ip measured for 60 secs (reference value: 8.87 +/- 1.79 secs); assay type: toxicity, organism-based; conditions: in vivo, 1 min; method in brief: as §3
Mus musculus [34] = assay: Anticonvulsant activity in mouse assessed as protection against subcutaneous pentylenetetrazole-induced seizures by measuring latency time of tonic seizures at 80 mg/kg, ip measured for 30 mins post pentylenetetrazole challenge at 0.5 hrs after compound dosing (reference value: 562.8 to 614.9 secs); assay type: functional
Mus musculus [35] = assay: Toxicity in mouse assessed as effect on spontaneous activity at 33 mg/kg, ip measured for 30 mins by photoresistor actometer relative to control; assay type: organism-based; conditions: in vivo, 0.5 h; method in brief: as §2

With Cc1cccc(OCCOCCN2CCCC(O)C2)c1C.Cl (stereo not drawn) the Activity (Mus musculus [1]) was 64.59%, the Activity (SH-SY5Y [2]) was “Non-Toxic” and the Activity (Mus musculus [3]) was “Non-Toxic”. For the same compound, the Activity [4] was “Non-Toxic”, the Activity (Mus musculus [5]) was 14.98% and the Activity (HepG2 [6]) was “Non-Toxic”. The Activity (Mus musculus [7]) was 13.18 mA, the Time (Mus musculus [8]) was 4.75 s and the Activity (HepG2 [9]) was “Non-Toxic”. For the same compound, the Activity (Mus musculus [10]) was 0%, the Activity (Mus musculus [11]) was 75.03% and the Activity (SH-SY5Y [12]) was “Toxic”. For the same compound, the Activity (Mus musculus [13]) was “inactive”, the ED50 (Mus musculus [14]) was 68.7 mg/kg and the Activity (Mus musculus [15]) was “Active”. The Activity (Mus musculus [16]) was 13.74%, the Activity (SH-SY5Y [17]) was “Non-Toxic” and the selectivity ratio [18] was 1.77. For the same compound, the Activity (Mus musculus [19]) was “Non-Toxic”, the Time (Mus musculus [20]) was 564.8 s and the Activity (SH-SY5Y [21]) was “Non-Toxic”. For the same compound, the TD50 at 1 min [22] was 122 mg/kg, the Activity (Mus musculus [23]) was “Non-Toxic” and the Activity (SH-SY5Y [24]) was “Toxic”.

For COc1cccc2c1C(=O)c1c(O)c3c(c(O)c1C2=O)C[C@@](O)(C(=O)CO)C[C@@H]3O[C@H]1C[C@H](N)[C@H](O)[C@H](C)O1 [DOXORUBICIN], the Activity (HepG2 [25]) was “Toxic”.

Compound CCC1(C)CC(=O)NC1=O (stereo not drawn) [ETHOSUXIMIDE] has an Activity (Mus musculus [13]) of 139.06%, an Activity (Mus musculus [26]) of 123.94% and a Time (Mus musculus [20]) of 1470 s.

In the case of Cc1cccc(OCCOCCN[C@H]2CCCC[C@@H]2O)c1C (racemic), the Activity (Mus musculus [27]) is reported as 2.05%, the Activity (Mus musculus [3]) is reported as “Non-Toxic” and the Activity (Mus musculus [28]) is reported as 7.01 mA. For the same compound, the Activity (Mus musculus [29]) was 70.13%, the Activity (Mus musculus [30]) was 25.47% and the Activity (Mus musculus [31]) was “inactive”. For the same compound, the Activity (Mus musculus [32]) was 0%, the Time (Mus musculus [33]) was 4.13 s and the Time (Mus musculus [34]) was 596 s. For the same compound, the ED50 (Mus musculus [14]) was 32.9 mg/kg, the Activity (Mus musculus [35]) was 3.42% and the Activity (Mus musculus [15]) was “Active”. For the same compound, the selectivity ratio [18] was 1.44, the TD50 at 1 min [22] was 47.4 mg/kg and the Activity (Mus musculus [23]) was “Non-Toxic”.

Reference: ChEMBL document CHEMBL4261484, “Design, synthesis and anticonvulsant-analgesic activity of new N-[(phenoxy)alkyl]- and N-[(phenoxy)ethoxyethyl]aminoalkanols” (Medchemcomm, 2017)
